# Only some compounds are listed: those with a hit (about 2.3% of all), similar ones and a draw of the others.
# ADAM17 inh: ADAM17 inhibitors, primary screen, biochemical, QFRET; actives 0.83% (n = 370,000); inhibition, % at 6.95 µM; Disintegrin and metalloproteinase domain-containing protein 17 (Homo sapiens), P78536; recombinant ADAM17, EDANS/DABCYL FRET peptide cleavage;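 active means inhibition above the mean of compounds lying between control limits plus 3 SD, set per campaign, cut at about 8.5% in these data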;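 further: 0% = DMSO-only wells as the low control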
# Target sequence (P78536 215-824 limits assumed): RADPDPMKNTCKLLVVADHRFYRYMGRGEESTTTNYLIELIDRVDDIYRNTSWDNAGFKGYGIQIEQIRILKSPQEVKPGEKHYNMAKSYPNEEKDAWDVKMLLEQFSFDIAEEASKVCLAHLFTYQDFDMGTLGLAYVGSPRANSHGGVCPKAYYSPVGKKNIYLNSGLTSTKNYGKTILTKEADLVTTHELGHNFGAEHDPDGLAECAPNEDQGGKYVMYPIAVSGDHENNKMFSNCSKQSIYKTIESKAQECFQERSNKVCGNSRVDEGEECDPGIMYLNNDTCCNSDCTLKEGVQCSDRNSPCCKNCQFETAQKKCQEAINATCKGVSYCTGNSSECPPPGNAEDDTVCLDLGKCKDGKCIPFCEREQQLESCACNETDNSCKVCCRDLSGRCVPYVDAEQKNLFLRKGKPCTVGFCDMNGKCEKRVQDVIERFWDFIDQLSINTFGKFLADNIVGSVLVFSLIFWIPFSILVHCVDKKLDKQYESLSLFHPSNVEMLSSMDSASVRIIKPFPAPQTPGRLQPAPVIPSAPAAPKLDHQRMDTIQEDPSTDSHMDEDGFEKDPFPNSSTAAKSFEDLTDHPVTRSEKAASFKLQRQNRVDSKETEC
# PLCb3 inh: human PLC-beta3 inhibitors, primary screen, biochemical, fluorescence | inhibition, % at 12.2 µM | AID 720704, 2013 | Purified PLC-beta3, fluorogenic substrate | 1-phosphatidylinositol 4,5-bisphosphate phosphodiesterase beta-3 (Homo sapiens), Q01970 | actives 0.18% (n = 370,000); in the data active means inhibition above about 11%;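 further: 0% = median of compound wells on plate and 100% = full blocker control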
# ADAM10 inh: human ADAM10 inhibitors, primary screen, biochemical, QFRET, HTS; Disintegrin and metalloproteinase domain-containing protein 10 (Homo sapiens), O14672; recombinant ADAM10, EDANS/DABCYL FRET peptide cleavage, 3 h; inhibition, % at 7 µM; actives 0.62% (n = 370,000);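 active means inhibition above a per-campaign cutoff equal to the mean of compounds falling between control-based bounds plus 3 SD, cut at about 20% in these data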;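 further: 0% = DMSO wells while the 100% control is not disclosed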
# Tn6 DDE FP: inhibitors of Tn6 peptide binding to fibrin DD(E), primary screen, biochemical, fluorescence polarization, human fibrin, Tn6 probe; Fibrinogen beta chain (Homo sapiens), P02675; Fibrin DD(E) TRITC-Tn6 fluorescence polarization displacement; inhibition, % at 8.3 µM; actives 0.21% (n = 370,000);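 active means inhibition above a per-campaign cutoff: mean of compounds within control limits plus 3 SD, cut at about 15% in these data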;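 further: 0% = median of all compound wells on the plate and 100% = blocking peptide control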
# PLC-gamma1 inh: PLC-gamma1 enzyme inhibitors, primary screen, biochemical, fluorescence, purified enzyme. 1-phosphatidylinositol 4,5-bisphosphate phosphodiesterase gamma-1 (Homo sapiens), P19174. fluorogenic substrate. inhibition, % at 12.2 µM. actives 0.84% (n = 370,000). AID 720700, 2013
# DDE Tn7 FP inh: inhibitors of Tn7 peptide binding to fibrin DD(E), primary screen, biochemical, fluorescence polarization, human fibrin, Tn7 probe; FP displacement of FITC-Tn7 peptide from fibrin DD(E); 0% = median of compound wells per plate; inhibition, % at 8.3 µM; actives 0.13% (n = 370,000); Fibrinogen beta chain (Homo sapiens), P02675;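 active means inhibition above the mean of compounds falling within the control limits plus 3 SD of them, cut at about 14% in these data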;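 further: 0% = plate median of compound wells and 100% = 10 µM Aha-Tn7 peptide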
#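 Also added: labelled Tn7 tracer, 0.1 µM; Assay system: human fibrin DD(E) protein; Amount: 2 µM fibrin DD(E); Schedule: 10 min compound pre-incubation, 3 h probe incubation at room temperature; Repeats: one replicate per compound; Read-out basis: percent inhibition; Measured by: fluorescence polarization of the labelled Tn7 tracer.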
# PLCg1 ctr: PLC-gamma1 enzyme inhibitors, counter-screen for PLC-beta3 inhibitor project, biochemical, fluorescence. shares compounds with PLC-gamma1 inh. purified PLC-gamma1, fluorogenic substrate. inhibition, % at 12.3 µM. actives 3.1% (n = 3,300)
# PLCb3 confirm: PLC-beta3 inhibitor confirmation, biochemical, fluorescence, purified enzyme; fluorogenic substrate fluorescence; shares compounds with PLC-gamma1 inh; inhibition, % at 12.3 µM; actives 1% (n = 3,300); in the data active means inhibition above about 11%
# The depositor's hits bear a star; nt = not tested or not shown. Unless noted, no stated cut-off is given here; in the data, active means inhibition above about 9.5%; inactive means the rest.
SMILES,ADAM17 inh,PLCb3 inh,ADAM10 inh,Tn6 DDE FP,PLC-gamma1 inh,DDE Tn7 FP inh,PLCg1 ctr,PLCb3 confirm
O=C(Cc1ccccc1)Nc1ccc(N2CCOCC2)cc1N1CCOCC1,7,7,12,6,15*,-6,-6,-4
O=C(O)c1cccc(S(=O)(=O)NCC(=O)N2CCN(c3ccccn3)CC2)c1,-1,3,-2,-3,1,3,nt,nt
COc1ccc(CN2C(=O)[C@@H]3Cc4c([nH]c5ccccc45)C(C)(C)N3C2=O)cc1,3,-3,16,5,-4,-8,nt,nt
O=C(Cn1nnc(-c2ccccc2NC(=O)C2CC2)n1)NC1CCCCC1,4,3,-6,-2,11*,-2,-7,-4
C=CC(=O)NC1CCCCN(CC)C1=O (centres undefined),-7,-4,-13,-5,4,-6,nt,nt
O=C(NCc1ccccc1)OCCCN1C(=O)CCC12CCCCC2,-2,1,0,7,-2,1,nt,nt
NC1=C(Cl)C(=O)c2ccc(S(N)(=O)=O)cc2C1=O,-4,3,-9,2,16*,-7,19*,-1
COc1ccc(-c2nnc(SCC(=O)N/N=C/c3ccccc3C(=O)O)n2-c2ccccc2)cc1,5,3,12,1,14*,-3,-1,-2
CCCNC(=S)N(Cc1ccccc1)Cc1nc2ccccc2c(=O)[nH]1,-85,-9,-12,-5,20*,-8,-44,-34
COC(=O)C[C@@H]1CC[C@H]2[C@@H](COc3ccc(NC(=O)c4ccc(Cl)cc4)cc3C(=O)N2C)O1,-10,-51,-15,-4,12*,5,0,2
O=C(NNS(=O)(=O)c1ccc(Cl)cc1)c1ccc(S(=O)(=O)N2CCCCC2)cc1,5,11*,19,2,5,-8,-4,-6
Cc1cc(C)cc(NC(=O)Cc2ccc(NC3=NC4CS(=O)(=O)CC4S3)cc2)c1 (centres undefined),2,5,-1,7,0,-3,nt,nt
COC(=O)[C@]12C[C@H](CC(=O)N3CCN(C(=O)C4CC4)CC3)C(=O)N(Cc3ccco3)C1=C[C@H](C(C)C)O[C@@H]2C1CC1,-3,-2,-8,-11,7,1,nt,nt
CCOC(=O)c1c(C)nc(C)c(C(=O)OCC)c1-c1ccc(OC)cc1,-1,-1,2,-1,3,3,nt,nt
O=C1C=C(O)CC(c2ccc(Cl)cc2)C1 (centres undefined),-4,-1,8,-5,0,-6,nt,nt
COc1cccc(-c2nnn(CC(=O)NC3CCCC3)n2)c1OC,-5,3,-8,0,0,2,nt,nt
Cc1ccc(CN2CCC[C@]3(N[C@H](c4ccccc4)[C@@H]4C(=O)N(C)C(=O)[C@@H]43)C2=O)cc1,8,8,2,4,12*,8,-2,-1
CN(Cc1ccccc1)C(=O)OCc1cn(Cc2cc(F)ccc2F)nn1,-2,-1,0,-5,-4,5,nt,nt
O=C1C(=O)c2cccnc2-c2ncccc21,-2,9,2,5,53*,-5,51*,8
COc1cc(C=Nn2c(-c3n[nH]c4c3CCC4)n[nH]c2=S)ccc1OCc1ccccc1,0,1,-5,10,-2,7,nt,nt
COC(=O)C1CN(Cc2cn(CCOC(C)=O)nn2)CCS(=O)(=O)N1Cc1ccc(F)cc1 (centres undefined),0,2,6,2,0,8,nt,nt
CCOC(=O)C1=C(O)/C(=C\c2sccc2C)N=C1C,3,0,12,-1,1,-4,nt,nt
COc1ccccc1OCCC(=O)OCC(=O)Nc1cc(S(=O)(=O)N2CCOCC2)ccc1Cl,4,0,3,-1,1,-4,nt,nt
O=C(Nc1ccccc1N1CCOCC1)c1ccc(Cl)c(S(=O)(=O)N2CCCC2)c1,1,-11,-10,-2,2,10,nt,nt
COC(=O)C[C@@H]1CC[C@H]2[C@H](COc3ccc(NC(=O)c4ccc(OC)cc4)cc3C(=O)N2C)O1,-1,2,-2,-6,3,-6,nt,nt
SMILES,ADAM17 inh,PLCb3 inh,ADAM10 inh,Tn6 DDE FP,PLC-gamma1 inh,DDE Tn7 FP inh,PLCg1 ctr,PLCb3 confirm
COc1ccc(S(=O)(=O)N2CCC(N3CCCCC3)CC2)cc1,2,5,2,-6,9.7*,-1,-1,-1
COC(=O)c1cc(C(c2ccccc2O)C2CCC(C)(C)O2)n2ccccc12 (centres undefined),-46,-49,-190,-2,-31,0,nt,nt
CCOC(=O)C(C(=O)NCc1ccc(F)cc1)c1ncc(C(F)(F)F)cc1Cl (centres undefined),-1,0,-3,-2,-1,0,nt,nt
CCc1cccc(CC)c1NC(=O)COC(=O)c1cccc(S(=O)(=O)N2CCc3ccccc3C2)c1,0,3,-3,2,0,7,nt,nt
O=C(CCN1CCN(c2ccccc2)CC1)NNC(=O)c1cccc2ccccc12,1,2,1,-4,4,-7,nt,nt
CN(C)C(=O)OCC1COc2ccccc2O1 (centres undefined),-4,-1,-8,-11,9.9*,1,-5,-1
Cc1ccc(C(NC(N)=O)c2ccccc2)cc1 (centres undefined),9,4,13,6,12*,3,-8,-6
CC[C@@H]1C=C(C(=O)O)[C@H](c2ccc(C)cc2)N1S(=O)(=O)c1ccc(C)cc1,-3,1,-10,7,-1,0,nt,nt

# From PubChem
